Laboratory results: ChEMBL document CHEMBL5331142, “Novel 1,4-Dihydropyridines as Specific Binders and Activators of SIRT3 Impair Cell Viability and Clonogenicity and Downregulate Hypoxia-Induced Targets in Cancer Cells” (J Med Chem, 2023)
Calls of active or inactive are those of the source. The calls are words filed in the database; no cut-off is given here.

Key:
[1] = biological target: T1, NAD-dependent protein deacetylase sirtuin-1 (Homo sapiens) (UniProt Q96EB6); test: Activation of N-terminal his-tagged human SIRT1 expressed in Escherichia coli at 10 uM using p53-acK381 as substrate in presence of NAD+ by NADH oxidation-coupled enzymatic assay
T1 sequence (whole entry): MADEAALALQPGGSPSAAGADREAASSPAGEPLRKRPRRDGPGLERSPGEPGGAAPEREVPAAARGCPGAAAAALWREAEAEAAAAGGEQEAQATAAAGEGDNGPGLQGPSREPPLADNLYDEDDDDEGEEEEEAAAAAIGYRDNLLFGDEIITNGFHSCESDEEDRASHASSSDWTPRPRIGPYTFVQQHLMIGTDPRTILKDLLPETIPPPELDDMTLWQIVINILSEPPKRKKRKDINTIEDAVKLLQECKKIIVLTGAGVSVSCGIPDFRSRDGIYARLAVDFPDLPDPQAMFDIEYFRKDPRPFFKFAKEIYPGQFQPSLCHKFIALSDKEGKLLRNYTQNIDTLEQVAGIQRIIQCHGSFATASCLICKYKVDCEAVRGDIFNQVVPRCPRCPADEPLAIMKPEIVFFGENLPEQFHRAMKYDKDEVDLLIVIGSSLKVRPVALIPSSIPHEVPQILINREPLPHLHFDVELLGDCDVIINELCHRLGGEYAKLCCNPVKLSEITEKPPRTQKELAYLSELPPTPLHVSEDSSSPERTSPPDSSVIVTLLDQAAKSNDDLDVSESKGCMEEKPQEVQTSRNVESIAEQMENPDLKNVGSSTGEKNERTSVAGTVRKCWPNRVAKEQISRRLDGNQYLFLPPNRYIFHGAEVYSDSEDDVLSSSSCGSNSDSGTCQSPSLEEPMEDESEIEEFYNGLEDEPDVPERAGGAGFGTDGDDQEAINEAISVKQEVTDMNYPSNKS
In short: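 Coupled PncA/GDH deacylation assay following NADPH oxidation to NADP+. 1.5 μM sirtuin, 50 μM substrate peptide, 100 μM NAD+, compound at 10 μM, 5% final DMSO. Isoform-specific physiological substrates: p53-acK381 (SIRT1), […] (SIRT2), ACS2-acK642 (SIRT3), CPS1-succK537 (SIRT5). Sirtuins expressed in E. coli, Ni-NTA purified, tag cleaved, then size-exclusion chromatography.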

CAL-62 = test: Anticancer activity against human CAL-62 cells assessed as reduction in cell viability at 50 uM incubated for 24 to 48 hrs under normoxia condition by trypan blue exclusion assay; format: functional, cell-based; conditions: time 24-48 hrs, TDE = time-dependent effect
In short: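 CAL-62 cells in RPMI 1640 with 10% FBS, treated with 50 μM compound (DMSO) for 24 and 48 h. Hypoxia induced with 200 μM CoCl2, kept in the medium during treatment. Viable cells counted by 0.4% trypan blue staining on a hemocytometer.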

MDA-MB-231 [2] = test: Inhibition of clonogenicity in human MDA-MB-231 cells incubated for 48 hrs under hypoxia condition by crystal violet staining based assay; format: functional, cell-based; conditions: MDA-MB-231, 48 h
In short: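 Dose range 1–50 μM for 48 h under CoCl2 (200 μM) hypoxia. 500 surviving cells replated and grown about 7 days (CAL-62) or 10 days (MDA-MB-231). Crystal violet colony counts used to derive IC50/EC50. Three independent experiments.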

HaCaT = test: Cytotoxicity against human HaCaT cells assessed as reduction in cell viability at 10 to 25 uM incubated for 48 hrs by trypan blue exclusion assay; format: toxicity, cell-based; conditions: dose 10-25 µM
In short: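 HaCaT keratinocytes in DMEM with 10% FBS, treated at 5, 10 and 25 μM for 24 and 48 h. Viability and death scored by trypan blue hemocytometer counting. Three independent experiments.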

MDA-MB-231 [3] = test: Downregulation of MMP9 gene expression in human MDA-MB-231 cells at 50 uM incubated for 48 hrs by qRT-PCR analysis; format: functional, cell-based
In short: (§1)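 MDA-MB-231 cells treated with 50 μM compound for 48 h under normoxia, DMSO vehicle control. qRT-PCR quantified by the 2(−ΔCt) method as fold of control, mean ± SEM. Three independent experiments.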

MDA-MB-231 [4] = test: Downregulation of HIF1alpha expression in human MDA-MB-231 cells at 50 uM incubated for 48 hrs under hypoxia condition by Western blot analysis; format: functional, cell-based
In short: (§2)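 CAL-62 or MDA-MB-231 cells made hypoxic with 200 μM CoCl2 for 24 h, then treated with 50 μM compound for 48 h with CoCl2 retained. Lysates (15 or 50 μg protein) immunoblotted for HIF-1α, EPAS-1 or CA-IX with ACTB, ECL detection. 3-TYP (1 μM) as control.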

MDA-MB-231 [5] = test: Downregulation of CA-IX expression in human MDA-MB-231 cells at 50 uM incubated for 48 hrs under hypoxia condition by Western blot analysis; format: functional, cell-based; in short: as §2
MDA-MB-231 [6] = test: Downregulation of MMP2 gene expression in human MDA-MB-231 cells at 50 uM incubated for 48 hrs by qRT-PCR analysis; format: functional, cell-based; in short: as §1
MDA-MB-231 [7] = test: Downregulation of SNAIL gene expression in human MDA-MB-231 cells at 50 uM incubated for 48 hrs under hypoxia condition by qRT-PCR analysis; format: functional, cell-based
In short: (§3)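 MDA-MB-231 cells pretreated with 200 μM CoCl2 to induce hypoxia, then exposed to 50 μM compound for 48 h with CoCl2 maintained. qRT-PCR by the 2(−ΔCt) method vs DMSO control, mean ± SEM. Four independent experiments.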

MDA-MB-231 [8] = test: Downregulation of MMP9 gene expression in human MDA-MB-231 cells at 50 uM incubated for 48 hrs under hypoxia condition by qRT-PCR analysis; format: functional, cell-based; in short: as §3
MDA-MB-231 [9] = test: Downregulation of SLUG gene expression in human MDA-MB-231 cells at 50 uM incubated for 48 hrs under hypoxia condition by qRT-PCR analysis; format: functional, cell-based; in short: as §3

Structure (SMILES): CCOC(=O)C1=CN(C(=O)c2cc(OC)cc(OC)c2)C=C(C(=O)OCC)C1c1ccccc1
- Activity [1]: inactive
- Activity (CAL-62): Tde
- IC50 (MDA-MB-231 [2]): 3.19 µM
- Activity (HaCaT): Non-Toxic
- Activity (MDA-MB-231 [3]): Active
- Activity (MDA-MB-231 [4]): Active
- Activity (MDA-MB-231 [5]): Active
- Activity (MDA-MB-231 [6]): Active
- Activity (MDA-MB-231 [7]): Active
- Activity (MDA-MB-231 [8]): Active
- Activity (MDA-MB-231 [9]): Active

Structure (SMILES): CCOC(=O)C1=CN(C(=O)c2ccc(OC)c(OC)c2)C=C(C(=O)OCC)C1c1ccccc1
- Activity [1]: inactive
- Activity (CAL-62): Tde
- Activity (MDA-MB-231 [3]): Active
- Activity (MDA-MB-231 [4]): Active
- Activity (MDA-MB-231 [6]): Active
- Activity (MDA-MB-231 [7]): Active
- Activity (MDA-MB-231 [8]): Active
- Activity (MDA-MB-231 [9]): Active
